Converted amounts (≈) assume the structure as drawn.
Columns and labels:
Plasmodium falciparum [1] = experiment: Antiplasmodial activity against multidrug-sensitive Plasmodium falciparum NF54 by [3H]-hypoxanthine incorporation assay; type: functional, organism-based
Outline: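 IC50 against P. falciparum NF54 was run with chloroquine and artesunate as reference drugs in every experiment. Values are the mean of at least 2 independent experiments.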

[2] = Solubility of the compound in phosphate buffer at pH 6.5; type: physicochemical
Outline: (§1)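 Solubility was measured by a scaled-down shake flask method.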

[3] = Solubility of the compound in 0.01 M HCl at pH 2; type: physicochemical; outline: as §1
[4] = Metabolic stability of the compound in human liver microsomes at 0.1 uM after 30 mins by LC-MS/MS analysis; type: ADME; settings: read-out: Stability
Outline: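 A one-point microsomal stability assay was used, expressed as the percentage of parent compound remaining after 30 min incubation.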

Plasmodium falciparum [5] = experiment: Antiplasmodial activity against multidrug-resistant Plasmodium falciparum K1 by [3H]-hypoxanthine incorporation assay; type: functional, organism-based
Outline: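 In vitro IC50 against the multidrug-resistant K1 strain of P. falciparum. Chloroquine and artesunate were run as reference drugs in every experiment. Values are means of ≥2 independent experiments.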

[6] = Intrinsic clearance in human liver microsomes assessed per mg of protein at 0.1 uM by LC-MS/MS analysis; type: ADME; settings: read-out: CLH
[7] = molecular target: Voltage-gated inwardly rectifying potassium channel KCNH2 (Homo sapiens, UniProt Q12809); experiment: Inhibition of human ERG expressed in CHO cells by patch clamp electrophysiology assay; type: cell-based
[8] = Degradation half-life in human liver microsomes at 0.1 uM by LC-MS/MS analysis; type: ADME
Mus musculus = experiment: Acute toxicity in GFP-transfected Plasmodium berghei ANKA infected NMRI mouse at 50 mg/kg, po qd for 4 days; type: organism-based; settings: in vivo, 96 h
Outline: (§2)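 P. berghei-infected mice dosed orally at 50 mg/kg once daily for 4 days. Compound was dissolved or suspended in a standard non-solubilizing HPMC suspension vehicle. Mice were watched for acute toxicity after dosing. Parasitemia reduction was calculated against untreated infected controls, and survival was recorded as mean survival time in days.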

Plasmodium berghei [9] = experiment: Antimalarial activity against GFP-transfected Plasmodium berghei ANKA infected in NMRI mouse assessed as reduction of parasitemia in blood at 50 mg/kg, po qd for 4 days by flow cytometry analysis; type: functional; design: scale not given: the % may be the effect or the level left
Outline: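 In P. berghei-infected mice, compound was dissolved or suspended in a standard non-solubilizing HPMC suspension vehicle and given orally once daily for 4 days (4 × 50 mg/kg). Parasitemia reduction was expressed as % relative to untreated control mice. Mean survival time in days was also recorded.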

[10] = Partition coefficient, log D of the compound at pH 7.4 by HPLC chromatographic method; type: physicochemical; settings: octanol/water
Outline: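 logD was estimated by HPLC-DAD-MS.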

Plasmodium berghei [11] = experiment: Antimalarial activity against GFP-transfected Plasmodium berghei ANKA infected in NMRI mouse assessed as mean survival time at 50 mg/kg, po qd for 4 days by flow cytometry analysis; type: functional; outline: as §2

Chain of Voltage-gated inwardly rectifying potassium channel KCNH2 (Q12809 whole entry): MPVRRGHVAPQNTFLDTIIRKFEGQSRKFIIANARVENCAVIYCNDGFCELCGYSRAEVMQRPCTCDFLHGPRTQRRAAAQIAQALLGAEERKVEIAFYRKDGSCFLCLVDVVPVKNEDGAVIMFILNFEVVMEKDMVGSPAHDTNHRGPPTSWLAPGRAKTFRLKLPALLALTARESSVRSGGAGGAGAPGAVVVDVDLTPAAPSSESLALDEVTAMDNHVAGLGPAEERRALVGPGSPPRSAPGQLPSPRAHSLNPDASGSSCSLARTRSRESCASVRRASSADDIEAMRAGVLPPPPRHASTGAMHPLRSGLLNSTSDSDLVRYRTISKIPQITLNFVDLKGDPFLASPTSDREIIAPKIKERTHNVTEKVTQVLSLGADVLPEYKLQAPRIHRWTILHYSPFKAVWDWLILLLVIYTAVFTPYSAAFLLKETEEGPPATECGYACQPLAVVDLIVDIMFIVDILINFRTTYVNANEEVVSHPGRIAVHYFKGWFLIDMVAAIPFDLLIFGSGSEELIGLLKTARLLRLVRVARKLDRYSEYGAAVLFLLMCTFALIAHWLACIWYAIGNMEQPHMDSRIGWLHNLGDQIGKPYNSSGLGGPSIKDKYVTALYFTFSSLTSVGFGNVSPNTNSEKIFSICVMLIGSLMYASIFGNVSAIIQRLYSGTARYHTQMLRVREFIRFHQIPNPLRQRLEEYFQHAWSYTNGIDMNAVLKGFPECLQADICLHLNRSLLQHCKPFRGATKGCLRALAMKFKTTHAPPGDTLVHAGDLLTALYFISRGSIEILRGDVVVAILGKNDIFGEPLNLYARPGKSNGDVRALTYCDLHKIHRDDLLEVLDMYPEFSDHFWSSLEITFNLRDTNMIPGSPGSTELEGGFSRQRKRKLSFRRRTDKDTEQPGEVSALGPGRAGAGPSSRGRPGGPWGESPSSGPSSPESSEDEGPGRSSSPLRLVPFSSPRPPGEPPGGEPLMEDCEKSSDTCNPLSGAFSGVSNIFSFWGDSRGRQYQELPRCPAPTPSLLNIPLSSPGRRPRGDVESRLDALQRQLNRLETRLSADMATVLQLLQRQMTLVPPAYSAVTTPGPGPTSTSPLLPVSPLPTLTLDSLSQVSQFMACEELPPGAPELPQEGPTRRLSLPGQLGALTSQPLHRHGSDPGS

## CN(C)CCCNc1nc(N2CCOCC2)nc2cc(-c3ccc(C(F)(F)F)cc3)sc12
Plasmodium falciparum [1]
  IC50: > 2.15 µM
[2]
  solubility: < 5 µg/mL
[3]
  solubility: 211 µg/mL (≈ 453 µM)
[4]
  remaining at 0.5 h, 0.1 µM: 92%

## CNc1nc(NC2CCOCC2)c2sc(-c3ccc(C(F)(F)F)cc3)cc2n1
Plasmodium falciparum [1]
  IC50: 0.047 µM
[2]
  solubility: < 5 µg/mL
[3]
  solubility: < 5 µg/mL
Plasmodium falciparum [5]
  IC50: 0.14 µM
[4]
  remaining at 0.5 h, 0.1 µM: 100%

## CNc1nc(OCCCN(C)C)c2sc(-c3ccc(C(F)(F)F)cc3)cc2n1
Plasmodium falciparum [1]
  IC50: 1.83 µM
[2]
  solubility: 174 µg/mL (≈ 424 µM)
[3]
  solubility: 174 µg/mL (≈ 424 µM)
Plasmodium falciparum [5]
  IC50: > 2.44 µM

## Nc1nc(NC2CCNC2)c2sc(-c3ccc(C(F)(F)F)cc3)cc2n1 (stereo not drawn)
Plasmodium falciparum [1]
  IC50: 0.1 µM
[6]
  microsomal CLint at 0.1 µM: < 11.6 µL/min/mg
[2]
  solubility: 155 µg/mL (≈ 409 µM)
[3]
  solubility: 155 µg/mL (≈ 409 µM)
Plasmodium falciparum [5]
  IC50: 0.116 µM
[7]
  IC50: 2.4 µM
[8]
  half-life at 0.1 µM: > 2.5 h

## Nc1nc(NC2CCS(=O)(=O)CC2)c2sc(-c3ccc(C(F)(F)F)cc3)cc2n1
Plasmodium falciparum [1]
  IC50: 0.678 µM

## CN(C)CCCNc1nc(N2CCNCC2)nc2cc(-c3ccc(C(F)(F)F)cc3)sc12
Plasmodium falciparum [1]
  IC50: 0.164 µM
[6]
  microsomal CLint at 0.1 µM: < 17 µL/min/mg
[2]
  solubility: 178 µg/mL (≈ 383 µM)
[3]
  solubility: 198 µg/mL (≈ 426 µM)
[8]
  half-life at 0.1 µM: > 1.67 h

## Nc1nc(NC2CCOCC2)c2sc(-c3ccc(C(F)(F)F)cc3)cc2n1
Plasmodium falciparum [1]
  IC50: 0.451 µM
[2]
  solubility: < 5 µg/mL
[3]
  solubility: < 5 µg/mL
[7]
  IC50: 0.7 µM
[4]
  remaining at 0.5 h, 0.1 µM: 98%

## CN(C)CCCNc1ncnc2cc(-c3ccc(C(F)(F)F)cc3)sc12
Plasmodium falciparum [1]
  IC50: 0.5 µM
[2]
  solubility: 205 µg/mL (≈ 539 µM)
[3]
  solubility: 209 µg/mL (≈ 549 µM)
[4]
  remaining at 0.5 h, 0.1 µM: 91%

## CNc1nc(NCC(F)(F)F)c2sc(-c3ccc(C(F)(F)F)cc3)cc2n1
Plasmodium falciparum [1]
  IC50: 0.047 µM
[2]
  solubility: < 5 µg/mL
[3]
  solubility: 28 µg/mL (≈ 68.9 µM)
Plasmodium falciparum [5]
  IC50: 0.138 µM
[7]
  IC50: > 33 µM
[4]
  remaining at 0.5 h, 0.1 µM: 75%

## Nc1nc(NC2CCCNC2)c2sc(-c3ccc(C(F)(F)F)cc3)cc2n1 (stereo not drawn)
Plasmodium falciparum [1]
  IC50: 0.036 µM
[2]
  solubility: 125 µg/mL (≈ 318 µM)
[3]
  solubility: 125 µg/mL (≈ 318 µM)
[4]
  remaining at 0.5 h, 0.1 µM: 69%

## Nc1nc(NC2CCNCC2)c2sc(-c3ccc(C(F)(F)F)cc3)cc2n1
Plasmodium falciparum [1]
  IC50: 0.025 µM
[6]
  microsomal CLint at 0.1 µM: < 11.6 µL/min/mg
Mus musculus
  Activity: Non-toxic
Plasmodium berghei [9]
  Activity: 78%
[10]
  chromatographic logD: 2.4
[2]
  solubility: 168 µg/mL (≈ 427 µM)
[3]
  solubility: 168 µg/mL (≈ 427 µM)
Plasmodium falciparum [5]
  IC50: 0.024 µM
Plasmodium berghei [11]
  MSD: 7 days
[4]
  remaining at 0.5 h, 0.1 µM: 100%
[8]
  half-life at 0.1 µM: > 2.5 h

## CN(C)CCCNc1nc(N(C)C)nc2cc(-c3ccc(C(F)(F)F)cc3)sc12
Plasmodium falciparum [1]
  IC50: 0.1 µM
[2]
  solubility: 168 µg/mL (≈ 397 µM)
[3]
  solubility: 212 µg/mL (≈ 501 µM)
[4]
  remaining at 0.5 h, 0.1 µM: 66%

## CNc1nc(-c2ccc(C(F)(F)F)cc2)c2sc(-c3ccc(C(F)(F)F)cc3)cc2n1
Plasmodium falciparum [1]
  IC50: > 2.21 µM

## CNc1nc(NCCCN2CCOCC2)c2sc(-c3ccc(C(F)(F)F)cc3)cc2n1
Plasmodium falciparum [1]
  IC50: 0.043 µM
[6]
  microsomal CLint at 0.1 µM: 72.4 µL/min/mg
[2]
  solubility: 96 µg/mL (≈ 213 µM)
[3]
  solubility: 196 µg/mL (≈ 434 µM)
[8]
  half-life at 0.1 µM: 0.398 h

## CNc1nc(N2CCNCC2)c2sc(-c3ccc(C(F)(F)F)cc3)cc2n1
Plasmodium falciparum [1]
  IC50: 0.095 µM

## CNc1nc(N)c2sc(-c3ccc(C(F)(F)F)cc3)cc2n1
Plasmodium falciparum [1]
  IC50: 1.16 µM
[10]
  chromatographic logD: 3.4
[2]
  solubility: 3.1 µg/mL (≈ 9.56 µM)
[3]
  solubility: > 100 µg/mL

## CN(C)CCCNc1nc(N)nc2cc(-c3ccc(C(F)(F)F)cc3)sc12
Plasmodium falciparum [1]
  IC50: 0.057 µM
[6]
  microsomal CLint at 0.1 µM: 16.9 µL/min/mg
[2]
  solubility: 148 µg/mL (≈ 374 µM)
[3]
  solubility: 210 µg/mL (≈ 531 µM)
[4]
  remaining at 0.5 h, 0.1 µM: 94%
[8]
  half-life at 0.1 µM: 1.73 h

## CN(C)CCCNc1nc(NCc2ccccc2)nc2cc(-c3ccc(C(F)(F)F)cc3)sc12
Plasmodium falciparum [1]
  IC50: 0.042 µM
[2]
  solubility: < 5 µg/mL
[3]
  solubility: 208 µg/mL (≈ 428 µM)
[4]
  remaining at 0.5 h, 0.1 µM: 100%

## CNc1nc(NC(C)(C)C)c2sc(-c3ccc(C(F)(F)F)cc3)cc2n1
Plasmodium falciparum [1]
  IC50: 0.116 µM
[6]
  microsomal CLint at 0.1 µM: 14 µL/min/mg
[10]
  chromatographic logD: > 5.3
[2]
  solubility: < 1.6 µg/mL
[3]
  solubility: 1.6 µg/mL (≈ 4.21 µM)
[8]
  half-life at 0.1 µM: 2.07 h

## CNc1nc(NCCCN)c2sc(-c3ccc(C(F)(F)F)cc3)cc2n1
Plasmodium falciparum [1]
  IC50: > 2.61 µM
Plasmodium falciparum [5]
  IC50: > 2.61 µM

## CNc1nc(NCCCO)c2sc(-c3ccc(C(F)(F)F)cc3)cc2n1
Plasmodium falciparum [1]
  IC50: 0.111 µM
Plasmodium falciparum [5]
  IC50: 0.233 µM

## CNc1nc(NC2CC2)c2sc(-c3ccc(C(F)(F)F)cc3)cc2n1
Plasmodium falciparum [1]
  IC50: 0.137 µM
[6]
  microsomal CLint at 0.1 µM: 25.2 µL/min/mg
[2]
  solubility: < 5 µg/mL
[3]
  solubility: 120 µg/mL (≈ 329 µM)
Plasmodium falciparum [5]
  IC50: 0.447 µM
[8]
  half-life at 0.1 µM: 1.15 h

## CN1CCC(Nc2nc(N)nc3cc(-c4ccc(C(F)(F)F)cc4)sc23)CC1
Plasmodium falciparum [1]
  IC50: 0.05 µM
[2]
  solubility: 147 µg/mL (≈ 361 µM)
[3]
  solubility: 147 µg/mL (≈ 361 µM)
[4]
  remaining at 0.5 h, 0.1 µM: 95%

## C[C@H]1[C@H](OC(=O)CCC(=O)O)O[C@@H]2O[C@@]3(C)CC[C@H]4[C@H](C)CC[C@@H]1[C@@]24OO3 [ARTESUNATE]
Plasmodium falciparum [1]
  IC50: 0.004 µM
Plasmodium falciparum [5]
  IC50: 0.003 µM

## CNc1nc(Nc2cccc(C(N)=O)c2)c2sc(-c3ccc(C(F)(F)F)cc3)cc2n1
Plasmodium falciparum [1]
  IC50: 0.052 µM
[2]
  solubility: 8 µg/mL (≈ 18 µM)
[3]
  solubility: 85 µg/mL (≈ 192 µM)
Plasmodium falciparum [5]
  IC50: 0.113 µM
[4]
  remaining at 0.5 h, 0.1 µM: 83%

## CNc1nc(NCCN2CCOCC2)c2sc(-c3ccc(C(F)(F)F)cc3)cc2n1
Plasmodium falciparum [1]
  IC50: 0.08 µM
[2]
  solubility: 42 µg/mL (≈ 96 µM)
[3]
  solubility: 213 µg/mL (≈ 487 µM)
Plasmodium falciparum [5]
  IC50: 0.121 µM
[4]
  remaining at 0.5 h, 0.1 µM: 51%

## Nc1nc(N2CCC(O)CC2)c2sc(-c3ccc(C(F)(F)F)cc3)cc2n1
Plasmodium falciparum [1]
  IC50: > 2.54 µM

## CN(C)CCCNc1nc(Cl)nc2cc(-c3ccc(C(F)(F)F)cc3)sc12
Plasmodium falciparum [1]
  IC50: 1.08 µM

## CS(=O)(=O)c1ccc(-c2nc(N3CCNCC3)nc3cc(-c4ccc(C(F)(F)F)cc4)sc23)cc1
Plasmodium falciparum [1]
  IC50: 1.46 µM
[2]
  solubility: < 5 µg/mL
[3]
  solubility: 174 µg/mL (≈ 336 µM)

## COc1nc(NCCCN(C)C)c2sc(-c3ccc(C(F)(F)F)cc3)cc2n1
Plasmodium falciparum [1]
  IC50: 1.39 µM
[6]
  microsomal CLint at 0.1 µM: < 17 µL/min/mg
[2]
  solubility: < 5 µg/mL
[3]
  solubility: 214 µg/mL (≈ 521 µM)
Plasmodium falciparum [5]
  IC50: 1.4 µM
[8]
  half-life at 0.1 µM: > 1.67 h

## CNc1nc(NCCN2CCNCC2)c2sc(-c3ccc(C(F)(F)F)cc3)cc2n1
Plasmodium falciparum [1]
  IC50: 0.034 µM
[2]
  solubility: 115 µg/mL (≈ 263 µM)
[3]
  solubility: 203 µg/mL (≈ 465 µM)
Plasmodium falciparum [5]
  IC50: 0.037 µM
[4]
  remaining at 0.5 h, 0.1 µM: 100%

## Nc1nc(NC2CCCCC2)c2sc(-c3ccc(C(F)(F)F)cc3)cc2n1
Plasmodium falciparum [1]
  IC50: 0.168 µM

## N#CC1CCN(c2nc(N)nc3cc(-c4ccc(C(F)(F)F)cc4)sc23)CC1
Plasmodium falciparum [1]
  IC50: > 2.48 µM

## Nc1nc(N2CCC(F)(F)CC2)c2sc(-c3ccc(C(F)(F)F)cc3)cc2n1
Plasmodium falciparum [1]
  IC50: > 2.38 µM

## Nc1nc(NC2CNC2)c2sc(-c3ccc(C(F)(F)F)cc3)cc2n1
Plasmodium falciparum [1]
  IC50: 0.936 µM
